Activity, GI50 and inhibition data for two molecules are collected here from ChEMBL document CHEMBL1781902, “Anticancer properties of an important drug lead podophyllotoxin can be efficiently mimicked by diverse heterocyclic scaffolds accessible via one-step synthesis” (2011).

Molecules are shown by their SMILES. Activity calls are given as the source filed them. The rule behind the calls is not given here.

Assay [1] has as its system HeLa. In words: Antimitotic activity in human HeLa cells assessed as visible deffect in microtubule organization at 5 nM after 3 hrs by inverted microscopic analysis. The assay is classed as functional, cell-based. Put shortly:
(§1)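 HeLa cells in DMEM with 10% fetal calf serum, pyruvate, bicarbonate and PSF were treated 3 h with compound solubilized in DMSO and prediluted in medium, or with 0.1% DMSO carrier. Cells were fixed in methanol at −20°C and blocked 1 h in PBS-5% BSA. They were stained overnight at 4°C for tubulin, Hec1 and Hoechst 33342, then imaged by epifluorescence with structured illumination.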

Assay [2] deals with HeLa. Kind of assay: Antiproliferative activity against human HeLa cells after 48 hrs by MTT assay. The format is functional. Put shortly:
(§2)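 Cells were seeded at 2 × 10^4 cells/mL, allowed to adhere 24 h, then exposed 48 h to a concentration series, with DMSO as control. MTT was added for 2 h at 37 °C, formazan dissolved in DMSO and OD read at 490 nm. GI50 is the concentration giving 50% viability loss versus DMSO; 8 replicates, at least two independent experiments, ± SD.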
(In general: Tetrazolium dyes change colour on reduction, which living cells bring about.)

Assay [3] deals with MCF7. In words: Antiproliferative activity against human MCF7 cells after 48 hrs by MTT assay. The format is functional. Particulars: MCF7, 48 h. In a few lines: as §2
The test system of assay [4] is Jurkat. In words: Induction of apoptosis in human Jurkat cells assessed as cleavage of caspase 3 substrate DEVD-p-nitroanaline 2 hrs by spectrophotometric analysis. The assay is classed as functional, cell-based. Put shortly:
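Jurkat cells (RPMI-1640, 10% FBS) were treated at 0.1, 0.5 and 1 μM alongside DMSO control. Lysates from 1 × 10^6 cells were normalized by BCA protein assay, then incubated with DEVD-pNA substrate for 2 h at 37 °C. Read at 405 nm and expressed relative to DMSO set as one. Quadruplicates, repeated at least twice.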

For assay [5], the species on record is Bos taurus. In words: Inhibition of purified bovine tubulin polymerization assessed as microtubule destabilization at 25 uM after 20 mins by fluorescence spectrophotometric analysis. In a few lines:
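Purified bovine tubulin was incubated at 37 °C in buffer with 10% glycerol and 1 mM GTP, each agent in a separate run, against a 0.05% DMSO control. Polymerization was followed by fluorescence spectrophotometry for 20 min, reading every 15 s.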

In assay [6] the test system is HeLa. Kind of assay: Antimitotic activity in human HeLa cells assessed as visible deffect in mitotic spindle formation at 10 uM after 3 hrs by inverted microscopic analysis. The assay is classed as functional, cell-based. Put shortly: as §1
Assay [7] concerns HeLa. In words: Antimitotic activity in human HeLa cells assessed as disruption of interphase microtubule organization at 10 uM after 3 hrs by inverted microscopic analysis. The assay is classed as functional, cell-based. In a few lines: as §1

Regarding `COc1cc2c(c(OC)c1OC)-c1ccc(OC)c(=O)cc1[C@@H](NC(C)=O)CC2`, the outcome in assay [1] was inactive.
For `COc1cc([C@@H]2c3cc4c(cc3[C@H](O)[C@H]3COC(=O)[C@H]23)OCO4)cc(OC)c1OC` [PODOFILOX], the GI50 was 20 nM in assay [2] and 10 nM in assay [3]. Besides, the result in assay [4] and in assay [6] was Active. The inhibition entry in assay [5] is “Active”. Further, the outcome in assay [7] was inactive.

A word on the GI50: it is the concentration that inhibits growth by half. Low values mean more potent growth inhibition, high ones less potent growth inhibition.
